Article PMC6940675 (Molecular Therapy Oncolytics, 2019)
Where no end group is shown, it is not given here.

What was measured:
[1] = test system: breast cancer cell line, MCF-7; test: MTT assay; format: cell-based; conditions: MCF-7, 24-h incubation with peptide, triplicate, OD 550 nm
In short: (§1)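 ATCC cells were maintained at 37°C, 5% CO2: U87 and A375 in DMEM with 10% FBS and 1% penicillin/streptomycin, MCF-7 in DMEM with 5% FBS. They were seeded at 5,000 cells/well and grown 24 h. Peptide came from a 10 mM stock diluted in medium; controls got PBS. MTT (5 mg/mL in PBS, pH 7.4) was added for 4 h, then formazan was dissolved in DMSO.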

[2] = test system: brain glioma cell line, U87; test: MTT assay; format: cell-based; conditions: U87, 24-h incubation with peptide, triplicate, OD 550 nm
In short: as §1

[3] = test system: malignant melanoma cell line, A375; test: MTT assay; format: cell-based; conditions: A375, 24-h incubation with peptide, triplicate, OD 550 nm
In short: as §1

[4] = Circular dichroism spectroscopy; format: physicochemical; conditions: CD, CDNN
In short: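 POPE/POPG (7:3) dried from chloroform under N2 overnight, resuspended in PBS pH 7.4 and extruded through 0.1-μm membranes to form SUVs, used within 6 h. Peptide at 0.5 mM in PBS pH 7.4, alone or with SUVs. Spectra taken at 25°C from 250–190 nm in a 0.1-mm quartz cell, 1-nm steps, 60 nm/min. Each spectrum averaged three scans and was baseline-subtracted. Helix content estimated by CDNN 2.1.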

MCF-10A cells [5] = test: Apoptosis assay, flow cytometry Annexin V/PI; format: cell-based, human; conditions: 5 μM, normal breast cell line
In short: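 MCF-10A cells, a normal breast line, grown in DMEM/F12 with 5% horse serum, hydrocortisone, insulin, EGF and cholera toxin. Seeded at 2 × 10^5 cells/mL in 6-well plates and cultured 24 h before peptide exposure; PBS served as negative control. After 1−3 h, cells were washed in cold PBS and set to 1 × 10^6 cells/mL in Annexin-binding buffer. Stained with Alexa Fluor 488 Annexin V plus PI for 10 min at room temperature. Read by flow cytometry, excitation 488 nm, emission 530 and 575 nm.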

MCF-7 cells = test: PI and Annexin V staining, fluorescent images; format: cell-based; conditions: 5 μM, in comparison with AP1-Z1
In short: (§2)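 MCF-7 (DMEM, 5% FBS) or MCF-10A (DMEM/F12 with horse serum, hydrocortisone, insulin, EGF, cholera toxin) seeded at 2 × 10^4 cells/well in 48-well plates and cultured 24 h. Peptide added, with PBS as negative control. After 1−3 h, Alexa Fluor 488 Annexin V (1:250 v/v) and PI (1:1,000 v/v) were added for 30 min at 37°C. Cells were then imaged by fluorescence microscopy.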

MCF-10A cells [6] = test: PI and Annexin V staining, fluorescent images; format: cell-based, human; conditions: 5.0 μM
In short: as §2

HUVECs = test: Anti-angiogenesis assay; format: cell-based, human; conditions: 10.0 μM, 10−12 h, in comparison with the blank control (PBS), one-way ANOVA, Angiogenesis Analyzer for ImageJ
In short: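 HUVECs grown in Medium 200 with low serum growth supplement at 37°C, 5% CO2. Matrigel thawed overnight at 4°C, added to μ-Slide wells and polymerised 30−60 min in a humidified incubator. HUVECs at 1 × 10^5 cells/mL were added and incubated 10−12 h at 37°C, 5% CO2, with a PBS-treated negative control. Tube formation was then imaged by fluorescence microscopy.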

[7] = test system: MCF 7, A375 and U87 cancer cell lines; test: MTT assay, comparison over three cancer cell lines; format: cell-based; conditions: result in words
In short: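 Lines used: MCF-7 (DMEM, 5% FBS) and A375 and U87 (DMEM, 10% FBS, penicillin/streptomycin). Seeded at 5,000 cells/well and grown 24 h. Peptides were diluted from 10 mM stock in medium; PBS served as control; triplicates. After 24 h exposure, MTT was added for 4 h at 37°C. Formazan was dissolved in DMSO and OD read at 550 nm.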

[8] = 0.5 mM peptide in 1× PBS buffer pH 7.4, 25°C, average of three scans

| Substance | IC50 [1] | IC50 [2] | IC50 [3] | α helix ratio [4, 8] | other results |
| --- | --- | --- | --- | --- | --- |
| FLFKLIKHAIKGLIKAFK-NH2 [AP1-Z5b] | 1.04 µM | 3.12 µM | 2.61 µM | – | – |
| FLFSLIKHAIKGLISAFK [AP1-Z3a] | – | – | – | 24.28% | – |
| FLFKLIKKAIKKLIKAFK [AP1-Z7] | – | – | – | 16.16% | α helix ratio ([4]; 0.5 mM peptide in POPE/POPG (7:3) SUVs in 1× PBS, 3:1 lipid:peptide): 44.95% |
| FLFSLIPHAISGLISAFK-NH2 [AP1-Z1] | 7.22 µM | 10.2 µM | 9.48 µM | – | – |
| FLFKLIPKAIKGLIKAFK [AP1-Z5a] | – | – | – | – | apoptosis of MCF-10A cells (MCF-10A cells [5]): did not significantly promote the apoptosis; apoptosis of MCF-7 cells (ANXA5/PI fluorescent images) (MCF-7 cells): significantly induced the apoptosis; apoptosis of MCF-10A cells (ANXA5/PI fluorescent images) (MCF-10A cells [6]): no significant change in the apoptosis; angiogenesis (tube formation of HUVECs) (HUVECs): significantly inhibited angiogenesis; IC50 relative to the other peptides [7]: relatively lower |
